Results gathered from unrelated publications.
Compare with care: the assays were run in different laboratories.
Read-out: enzyme activity
Action: inhibitor
FGFR1: Fibroblast growth factor receptor 1 (FGFR1, Homo sapiens, UniProt P11362)

SMILES	target	test	conditions	remaining activity [%]
COc1cc(Cl)c(C(=O)N[C@@H](CN[C@H]2CC[C@@H](N)CC2)Cc2ccc(C#N)cc2)cc1-c1ccc(CN[C@H](C)c2ccc(C)cc2)o1	FGFR1		1 µM	94
O=C(Nc1cnn(-c2csc(C(=O)NC3COC3)c2)c1)Nc1c(F)cccc1Cl	FGFR1		5 µM	91.4
Oc1cccc(-c2nc(N3CCOCC3)c3oc4ncccc4c3n2)c1	FGFR1		10 µM	118
Cc1[nH]c(/C=C2\C(=O)Nc3ccc(F)cc32)c(C)c1C(=O)N[C@H]1CCN(C(=O)N(C)C)C1	FGFR1		0.1 µM	122
CC(C)(O)[C@H]1CC[C@H](Nc2ccc3ncc(-c4cccc(C(F)(F)F)c4)n3n2)CC1	FGFR1		1 µM	97
CCCOc1ccc(OC)c(F)c1C(=O)c1ccc(C(=O)N[C@@H]2CNC[C@H]2NC(=O)c2ccc3[nH]ncc3c2)cc1	FGFR1		10 µM	28
CC(C)(C)c1nc(-c2cccc(NS(=O)(=O)c3c(F)cccc3F)c2F)c(-c2ccnc(N)n2)s1	FGFR1	radiometric	1 µM	89
Cc1cnc(NC2CCOCC2)nc1-n1cnc(C(=O)NC(CN)c2cc(F)cc(Cl)c2)c1 (stereo not drawn)	Fibroblast growth factor receptor 1 (FGFR1, Homo sapiens, UniProt P11362, V561M)	radiometric	1 µM	104
Nc1nc(NC2CCCCC2)sc1C(=O)c1ccccc1	FGFR1		10 µM	97
O=C(Nc1cnn(-c2csc(C(=O)NC3COC3)c2)c1)Nc1ccccc1Cl	FGFR1		5 µM	95.9
COc1cc(Nc2cnc(C#N)c(O[C@H](C)CN(C)C)n2)ncc1-c1cnn(C)c1	FGFR1	radiometric	10 µM	39
CCN(CC)CCNC(=O)c1c(C)[nH]c(/C=C2\C(=O)Nc3ccc(F)cc32)c1C	FGFR1		0.1 µM	79
